From ChEMBL document CHEMBL1134514, “Synthesis of novel gamma-aminobutyric acid (GABA) uptake inhibitors. 5.(1) Preparation and structure-activity studies of tricyclic analogues of known GABA uptake inhibitors” (J Med Chem, 2001)

Experiments:
[1] = molecular target: GABA transporter (Rattus norvegicus, UniProt P31647+P23978+P31646+P48056); assay: In vitro inhibition of [3H]GABA uptake in rat synaptosomes was determined; format: functional, subcellular, Brain
Summary of the method: (§1)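 Rat forebrain homogenized in ice-cold 0.32 M sucrose, spun 10 min at 600 g, 4 °C; pellet resuspended in pH 7.4 phosphate/NaCl/glucose buffer. Synaptosomes (0.1 mg protein) preincubated with test substance 8 min at 30 °C, then [3H]-GABA (0.9 nM final) plus unlabeled GABA (0.9 nM final) for 8 min. Filtration on glass fiber, ice-cold saline washes, scintillation counting. IC50 as mean of two determinations.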

[2] = molecular target: T1, GABA transporter (Mus musculus) (UniProt P31650+P31651+P31649+P31648); assay: Ratio for ED50 values for inhibition of rotarod to inhibition of DMCM-induced convulsions in mice; format: functional
Summary of the method: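 Protective index is the rotarod ED50 divided by the ED50 for inhibiting DMCM (15 mg/kg ip) clonic seizures. Both were measured in mice after ip dosing.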

[3] = molecular target: T1, GABA transporter (Mus musculus); assay: In vivo anticonvulsant effect measured as inhibition of DMCM -induced seizures in mice after ip administration.; format: functional, organism-based
Summary of the method: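 Female NMRI mice given test drug ip 30 min before DMCM 15 mg/kg ip. Observed for 30 min for clonic seizures and death, N = 5-10 per dose. ED50 in mg/kg.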

[4] = molecular target: T1, GABA transporter (Mus musculus); assay: In vivo anticonvulsant effect measured as rotarod in mice after ip administration; format: functional, organism-based
Summary of the method: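 Mice pretrained 2 min on rotarod (6 rpm, 3 cm rod), then dosed ip. On testing, a mouse that fell was placed back on the rod. Testing ended at 10 failures or after 2 min. ED50 in mg/kg.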

[5] = species: Rattus norvegicus; assay: In vitro inhibition of [3H]GABA uptake in rat synaptosomes was determined; No activity; format: functional, Brain
[6] = species: Rattus norvegicus; assay: In vitro inhibition of [3H]GABA uptake determined; format: functional; summary of the method: as §1

Question: With `Cl.O=C(O)[C@@H]1CCCN(CCOCCN(c2ccccc2)c2ccccc2)C1` as the molecule, how does the IC50 [1] read?
Answer: 90 nM

Question: What about the Protective index [2] of the same molecule?
Answer: 1.6

Question: Which IC50 [1] does the source give for `Cl.O=C(O)[C@H]1CCCN(CCOCCC2c3ccccc3CCc3ccccc32)C1` here?
Answer: 561 nM

Question: And the ED50 [3]?
Answer: 23 mg/kg

Question: And the ED50 [4]?
Answer: > 60 mg/kg

Question: And the Protective index [2]?
Answer: > 2.6

Question: Which IC50 [1] does the source give for `Cl.O=C(O)[C@@H]1CCCN(CCCOCC=C2c3ccccc3CCc3ccccc32)C1` here?
Answer: 460 nM

Question: What about the ED50 [3] of the same molecule?
Answer: 60 mg/kg

Question: What about the ED50 [4] of the same molecule?
Answer: > 150 mg/kg

Question: And the Protective index [2]?
Answer: > 2.5

Question: With `Cl.O=C(O)[C@@H]1CCCN(CCOCCn2c3ccccc3c3ccccc32)C1` as the molecule, how does the IC50 [1] read?
Answer: > 40000 nM

Question: Which results are given for `Cl.O=C(O)[C@@H]1CCCN(CCOCCN2c3ccccc3Sc3ccc(C(F)(F)F)cc32)C1`?
Answer: IC50 [1]: 105 nM; ED50 [3]: 38 mg/kg; ED50 [4]: > 60 mg/kg; Protective index [2]: > 1.6

Question: For `Cl.O=C(O)[C@@H]1CCCN(CCON=C2c3cc(Cl)ccc3CCc3ccc(Cl)cc32)C1`, which IC50 [1] is on record?
Answer: 5509 nM

Question: What about the ED50 [3] of the same molecule?
Answer: 35 mg/kg

Question: What about the ED50 [4] of the same molecule?
Answer: 40 mg/kg

Question: And the Protective index [2]?
Answer: 1.1

Question: `Cl.O=C(O)[C@@H]1CCCN(CCOCCC(c2ccccc2)c2ccccc2)C1` was tested. Which IC50 [1] did it give?
Answer: 55 nM

Question: And the Protective index [2]?
Answer: 5.3

Question: For `O=C(O)C1CCCN(CCOC2c3ccccc3-c3ccccc32)C1` (stereo not drawn), which IC50 [5] is on record?
Answer: Not Active

Question: How did the IC50 [6] turn out when `O=C(O)[C@@H]1CCCN(CCOC=C(c2ccccc2)c2ccccc2)C1` was run?
Answer: 87 nM

Question: How did the IC50 [1] turn out when `Cl.O=C(O)[C@@H]1CCCN(CCOCCN2c3ccccc3CCc3ccccc32)C1` was run?
Answer: 184 nM

Question: What about the ED50 [3] of the same molecule?
Answer: 15 mg/kg

Question: What about the ED50 [4] of the same molecule?
Answer: 85 mg/kg

Question: And the Protective index [2]?
Answer: 5.7

Question: With `Cl.O=C(O)C1CCCN(CCOC(c2ccccc2)c2ccccc2)C1` (stereo not drawn) as the molecule, how does the IC50 [1] read?
Answer: 1370 nM

Question: How did the IC50 [1] turn out when `Cl.O=C(O)[C@@H]1CCCN(CCOCCN2c3ccccc3Oc3ccccc32)C1` was run?
Answer: 14600 nM

Question: How did the IC50 [1] turn out when `O=C(O)[C@@H]1CCCN(CCC=C2c3ccccc3-c3ccccc32)C1` was run?
Answer: 2018 nM

Question: For `Cl.O=C(O)[C@@H]1CCCN(CCON=C(c2ccccc2)c2ccccc2)C1`, which IC50 [1] is on record?
Answer: 82 nM

Question: For `Cl.O=C(O)[C@@H]1CCCN(CCOCCN2c3ccccc3CCc3ccc(Cl)cc32)C1`, which IC50 [1] is on record?
Answer: 74 nM

Question: What about the ED50 [3] of the same molecule?
Answer: 15 mg/kg

Question: What about the ED50 [4] of the same molecule?
Answer: > 30 mg/kg

Question: And the Protective index [2]?
Answer: > 2

Question: For `O=C(O)[C@@H]1CCCN(CCOCCN2c3ccc(Br)cc3CCc3cc(Br)ccc32)C1`, which IC50 [6] is on record?
Answer: 1030 nM

Question: With `Cl.O=C(O)[C@H]1CCCN(CCOC/C=C2\c3ccccc3CCc3ccc(Cl)cc32)C1` as the molecule, how does the IC50 [1] read?
Answer: 2495 nM

Question: What about the ED50 [3] of the same molecule?
Answer: 50 mg/kg

Question: What about the ED50 [4] of the same molecule?
Answer: > 60 mg/kg

Question: What about the Protective index [2] of the same molecule?
Answer: > 1.2

Question: How did the IC50 [1] turn out when `Cl.O=C(O)[C@@H]1CCCN(CCOCCN2c3cc(Cl)ccc3CCc3ccc(Cl)cc32)C1` was run?
Answer: 68 nM

Question: And the ED50 [3]?
Answer: 45 mg/kg

Question: What about the ED50 [4] of the same molecule?
Answer: > 100 mg/kg

Question: And the Protective index [2]?
Answer: > 2.2

Question: Which results are given for `Cl.O=C(O)[C@@H]1CCCN(CCOCCN2c3ccccc3Sc3ccccc32)C1`?
Answer: IC50 [1]: 308 nM; ED50 [3]: 30 mg/kg; ED50 [4]: 54 mg/kg; Protective index [2]: 1.8

Question: Which results are given for `Cl.O=C(O)[C@@H]1CCCN(CCOCCN2c3ccccc3C=Cc3ccccc32)C1`?
Answer: IC50 [1]: 647 nM; ED50 [3]: 30 mg/kg; ED50 [4]: > 30 mg/kg; Protective index [2]: > 1

Question: With `O=C(O)[C@@H]1CCCN(CCOC=C2c3ccccc3CCc3ccccc32)C1` as the molecule, how does the IC50 [6] read?
Answer: 2180 nM

Question: How did the IC50 [1] turn out when `Cl.O=C(O)[C@@H]1CCCN(CCOCCN2c3ccc(F)cc3CCc3cc(F)ccc32)C1` was run?
Answer: 248 nM

Question: With `Cl.O=C(O)C1=CCCN(CCOCCC2c3ccccc3CCc3ccccc32)C1` as the molecule, how does the IC50 [1] read?
Answer: 1202 nM

Question: Which results are given for `Cl.O=C(O)[C@@H]1CCCN(CCON=C2c3ccccc3CCc3ccccc32)C1`?
Answer: IC50 [1]: 1161 nM; ED50 [3]: 30 mg/kg; ED50 [4]: > 100 mg/kg; Protective index [2]: > 3.3

Question: Which results are given for `Cl.O=C(O)[C@@H]1CCCN(CCOCCCN2c3ccccc3CCc3ccccc32)C1`?
Answer: IC50 [1]: 696 nM; ED50 [3]: 50 mg/kg; ED50 [4]: > 60 mg/kg; Protective index [2]: > 1.2

Question: How did the IC50 [1] turn out when `Cl.O=C(O)[C@H]1CCCN(CCOCC=C2c3ccccc3CCc3ccccc32)C1` was run?
Answer: 770 nM

Question: And the ED50 [3]?
Answer: 30 mg/kg

Question: And the ED50 [4]?
Answer: > 100 mg/kg

Question: What about the Protective index [2] of the same molecule?
Answer: > 3.3

Question: How did the IC50 [1] turn out when `Cl.O=C(O)CC1CCN(CCOCCN2c3ccccc3CCc3ccccc32)C1` (stereo not drawn) was run?
Answer: 51 nM

Question: What about the ED50 [3] of the same molecule?
Answer: 31 mg/kg

Question: And the ED50 [4]?
Answer: 100 mg/kg

Question: What about the Protective index [2] of the same molecule?
Answer: 3.2

Question: For `Cl.O=C(O)[C@@H]1CCCN(CCOCCN2c3ccccc3CCc3ccc(F)cc32)C1`, which IC50 [1] is on record?
Answer: 265 nM

Question: How did the IC50 [1] turn out when `Cl.O=C(O)[C@@H]1CCCN(CCOCCN2c3ccccc3CCCc3ccccc32)C1` was run?
Answer: 851 nM

Question: And the ED50 [3]?
Answer: 60 mg/kg

Question: And the Protective index [2]?
Answer: > 1.5

Question: With `O=C(O)C1CCCN(CCOC2c3ccccc3C=Cc3ccccc32)C1` (stereo not drawn) as the molecule, how does the IC50 [1] read?
Answer: 2500 nM

Question: `Cl.O=C(O)C1=CCCN(CCOCCN2c3ccccc3CCc3ccccc32)C1` was tested. Which IC50 [1] did it give?
Answer: 644 nM

Question: And the ED50 [3]?
Answer: 7.3 mg/kg

Question: And the ED50 [4]?
Answer: 21 mg/kg

Question: What about the Protective index [2] of the same molecule?
Answer: 2.9

Question: Which IC50 [1] does the source give for `O=C(O)C1CCCN(CCC=C2c3ccccc3CCc3ccccc32)C1` (stereo not drawn) here?
Answer: 13600 nM

Question: What about the ED50 [3] of the same molecule?
Answer: > 60 mg/kg

Question: And the ED50 [4]?
Answer: > 60 mg/kg
